Measurements: ChEMBL document CHEMBL2062525, “Substituted 3-(5-imidazo[2,1-b]thiazolylmethylene)-2-indolinones and analogues: synthesis, cytotoxic activity, and study of the mechanism of action” (J Med Chem, 2012)
Calls of active or inactive are those of the source.

Legend:
[1] = Cytotoxicity against human renal cancer cells after 48 hrs; format: functional; settings: Cancer cell lines; for CC50: read-out: LC50 (the source's name)
Summary of the method: (§1)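 NCI 60-cell panel subpanel lines; compounds first screened at a single 10−5 M, then those passing threshold tested in five-concentration assay over 10−9 to 10−4 M (some to 10−3 M), 48 h exposure. Growth relative to untreated control measured as cell protein; GI50, TGI and LC50 derived; some values are means of two experiments.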

[2] = Cytotoxicity against human prostate cancer cells after 48 hrs; format: functional; settings: Cancer cell lines
Summary of the method: (§2)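 NCI 60-cell panel (subpanels include leukemia and prostate). […] Percent growth relative to untreated control; some repeats averaged over two experiments.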

[3] = Cytotoxicity against human ovarian cancer cells after 48 hrs; format: functional; settings: Cancer cell lines; summary of the method: as §1
[4] = Cytotoxicity against human breast cancer cells after 48 hrs; format: functional; settings: Cancer cell lines; summary of the method: as §1
[5] = Cytotoxicity against human COLON cells after 48 hrs; format: functional; summary of the method: as §1
[6] = Cytotoxicity against human CNS cancer cells after 48 hrs; format: functional; settings: Cancer cell lines; summary of the method: as §1
[7] = Inhibition of bovine brain tubulin assembly after 20 mins; design: species or system Bos taurus
[8] = test system: NSCLC; experiment: Cytotoxicity against human NSCLC cells after 48 hrs; format: functional; summary of the method: as §1
[9] = species on record: Bos taurus; experiment: Displacement of [3H]colchicine from bovine brain tubulin at 5 uM after 10 mins
[10] = Cytotoxicity against human melanoma cells after 48 hrs; format: functional; settings: Melanoma cell; for CC50: read-out: LC50 (the source's name); summary of the method: as §1
[11] = Cytotoxicity against human leukemia cells after 48 hrs; format: functional; settings: Leukemia cell; summary of the method: as §2
[12] = test system: HT-29; experiment: Induction of apoptosis in human HT-29 cells assessed as nuclear fragmentation by propidium iodide staining method; format: functional, cell-based
Summary of the method: (§3)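 HT-29 cells on glass coverslips (1×10^4 cells/cm2), treated 24 h; fixed in 3% paraformaldehyde, ethanol-permeabilized; nuclei stained with PI and viewed by laser scanning confocal microscopy for chromatin condensation and nuclear fragmentation; representative of three experiments.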

[13] = test system: HT-29; experiment: Induction of cell cycle arrest in human HT-29 cells assessed as increase in p21 expression after 24 hrs by immunofluorescence confocal microscopy; format: functional, cell-based
Summary of the method: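 On coverslips, HT-29 cells were treated 24 h, fixed with 3% paraformaldehyde, permeabilized with 70% ice-cold ethanol, stained with anti-p21 then FITC secondary (1 h, room temperature each), nuclei counterstained with PI; confocal microscopy; representative of three experiments.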

[14] = target: MAP kinase p38 (Homo sapiens) (UniProt O15264+Q15759+Q16539+P53778); experiment: Inhibition of p38 phosphorylation at Thr180/Tyr182 in human HeLa cells at 1 uM after 3 hrs by Western blotting analysis; format: cell-based
Summary of the method: (§4)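 HeLa cells in RPMI 1640 with 10% FBS, treated 3 h at 1 μM. Lysates centrifuged 15,000 × g 15 min; 80 μg protein per lane by SDS-PAGE, nitrocellulose transfer, phospho-specific and total primary antibodies, peroxidase anti-rabbit secondary, ECL chemiluminescence.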

[15] = test system: HT-29; experiment: Induction of apoptosis in human HT-29 cells at 100 nM after 24 hrs by trypan blue exclusion assay; format: functional, cell-based
Summary of the method: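 HT-29 cells plated at 2×10^4 cells/cm2, treated 24 h in triplicate (DMSO 0.01%; DMSO-only controls); viable cells counted by trypan blue exclusion; mean ± s.e.m. of three determinations.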

[16] = target: Serine/threonine-protein kinase mTOR (Homo sapiens) (UniProt P42345); experiment: Inhibition of mTOR phosphorylation at ser2448 in human HeLa cells at 1 uM after 3 hrs by Western blotting analysis; format: cell-based; summary of the method: as §4
[17] = target: Mitogen-activated protein kinase; ERK1/ERK2 (Homo sapiens) (UniProt P27361+P28482); experiment: Inhibition of ERK1/2 phosphorylation at Thr202/Tyr204 in human HeLa cells at 1 uM after 3 hrs by Western blotting analysis; format: cell-based; summary of the method: as §4
Sequence of Mitogen-activated protein kinase; ERK1/ERK2 (Homo sapiens) (P27361 whole entry, looked up): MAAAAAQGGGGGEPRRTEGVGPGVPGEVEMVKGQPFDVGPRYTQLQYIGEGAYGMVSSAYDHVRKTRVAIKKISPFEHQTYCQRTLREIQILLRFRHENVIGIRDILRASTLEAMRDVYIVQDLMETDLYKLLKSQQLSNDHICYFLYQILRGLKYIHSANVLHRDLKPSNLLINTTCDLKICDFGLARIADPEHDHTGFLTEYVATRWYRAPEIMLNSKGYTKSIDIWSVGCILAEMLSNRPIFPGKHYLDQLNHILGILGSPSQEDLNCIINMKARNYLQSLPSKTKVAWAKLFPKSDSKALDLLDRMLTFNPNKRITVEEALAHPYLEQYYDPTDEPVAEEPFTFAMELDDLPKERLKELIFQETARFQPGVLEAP
Sequence of Mitogen-activated protein kinase; ERK1/ERK2 (Homo sapiens) (P28482 whole entry, looked up): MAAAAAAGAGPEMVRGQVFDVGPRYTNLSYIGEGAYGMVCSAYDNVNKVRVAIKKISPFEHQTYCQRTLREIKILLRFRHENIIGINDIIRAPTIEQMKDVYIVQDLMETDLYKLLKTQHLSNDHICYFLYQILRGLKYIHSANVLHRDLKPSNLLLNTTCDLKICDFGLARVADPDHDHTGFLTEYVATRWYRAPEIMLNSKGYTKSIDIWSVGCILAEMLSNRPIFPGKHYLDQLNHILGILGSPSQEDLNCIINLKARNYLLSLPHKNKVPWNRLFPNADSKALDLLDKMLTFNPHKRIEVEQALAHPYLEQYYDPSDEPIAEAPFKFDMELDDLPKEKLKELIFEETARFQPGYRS

[18] = test system: HT-29; experiment: Cell cycle arrest in human HT-29 cells assessed as increase of cell population at G2/M phase at 100 nM after 24 hrs by flow cytometry; format: functional, cell-based
Summary of the method: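 HT-29 cells in RPMI 1640 with 10% FBS, 2 mM L-glutamine, 37 °C, 5% CO2; treated 24 h, DMSO 0.01% in medium. Fixed in 70% ethanol at −20 °C ≥12 h, RNase A (10 μg/mL) 30 min at 37 °C, DNA stained with PI (50 μg/mL), flow cytometry; one experiment representative of three.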

[19] = test system: HeLa; experiment: Inhibition of Akt phosphorylation at ser473 in human HeLa cells at 1 uM after 3 hrs by Western blotting analysis; format: cell-based; summary of the method: as §4
[20] = test system: HT-29; experiment: Induction of apoptosis in human HT-29 cells assessed as increase in early apoptotic cells after 24 hrs by annexin-V-FLUOS and propidium iodide staining based flow cytometry (reference value: 3.9%); format: functional
[21] = target: c-Jun N-terminal kinase, JNK (Homo sapiens) (UniProt P45983+P53779+P45984); experiment: Inhibition of JNK phosphorylation at Thr183/Tyr185 in human HeLa cells at 1 uM after 3 hrs by Western blotting analysis; format: cell-based; summary of the method: as §4
[22] = test system: HT-29; experiment: Induction of apoptosis in human HT-29 cells assessed as increase in caspase activity at 500 nM after 48 hrs by fluorometry; format: functional, cell-based
Summary of the method: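 Cells exposed 48 h to 500 nM; DEVD-cleaving caspase (DEVDase) activity measured fluorometrically in cell extracts; mean ± s.e.m. of four determinations.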

[23] = test system: HT-29; experiment: Induction of apoptosis in human HT-29 cells assessed as chromatin condensation by propidium iodide staining method; format: functional, cell-based; summary of the method: as §3
[24] = target: AMP-activated protein kinase, AMPK (Homo sapiens) (UniProt P54646+O43741+P54619+Q9UGJ0+Q9Y478+Q13131+Q9UGI9); experiment: Inhibition of AMPK phosphorylation at Thr172 in human HeLa cells at 1 uM after 3 hrs by Western blotting analysis; format: cell-based; summary of the method: as §4

O=C1Nc2ccc(Cl)cc2C1=Cc1c(-c2ccccn2)nc2sccn12 (mixture of isomers)
GI50 [1]: 1.15 µM
TGI [1]: 10.5 µM
CC50 [1]: 43.6 µM
GI50 [2]: 1.26 µM
LC50 (concentration killing 50% of cells) [2]: 47.9 µM
TGI [2]: 19.1 µM
GI50 [3]: 1.62 µM
LC50 (concentration killing 50% of starting cells) [3]: 50.1 µM
TGI [3]: 17.4 µM
GI50 [4]: 0.45 µM
LC50 [4]: 42.7 µM
TGI [4]: 7.76 µM
GI50 [5]: 0.52 µM
LC50 (concentration giving 50% net cell kill) [5]: 33.9 µM
TGI [5]: 10.5 µM
GI50 [6]: 0.71 µM
LC50 [6]: 66.1 µM
TGI [6]: 22.4 µM
IC50 [7]: > 20 µM
GI50 [8]: 1.78 µM
LC50 [8]: 58.9 µM
TGI [8]: 18.2 µM
inhibition [9]: 13%
GI50 [10]: 0.68 µM
TGI [10]: 11.8 µM
CC50 [10]: 51.3 µM
GI50 [11]: 0.28 µM
LC50 (concentration killing 50% of cells) [11]: 69.2 µM
TGI [11]: 7.08 µM

COc1ccc2c(c1)C(=Cc1c(OC)nc3sccn13)C(=O)N2 (mixture of isomers)
GI50 [1]: 0.14 µM
TGI [1]: 31.6 µM
Activity [12]: Active
GI50 [2]: 0.05 µM
TGI [2]: 40.7 µM
GI50 [3]: 0.1 µM
TGI [3]: 12 µM
Activity [13]: Active
GI50 [4]: 0.17 µM
TGI [4]: 34.7 µM
inhibition [14]: Active
Activity [15]: Active
LC50 (concentration giving 50% net cell kill) [5]: 66.1 µM
TGI [5]: 7.59 µM
inhibition [16]: inactive
inhibition [17]: Active
Activity [18]: Active
inhibition [19]: Active
Activity [20]: 27%
inhibition [21]: Active
GI50 [6]: 0.04 µM
TGI [6]: 15.5 µM
Activity [22]: Active
Activity [23]: Active
inhibition [24]: Active
IC50 [7]: 2.9 µM
GI50 [8]: 0.16 µM
TGI [8]: 44.7 µM
inhibition [9]: 62%
GI50 [10]: 0.04 µM
TGI [10]: 20.9 µM
CC50 [10]: 81.3 µM
GI50 [11]: 0.02 µM
LC50 (concentration killing 50% of cells) [11]: 91.2 µM
TGI [11]: 4.57 µM

COc1nc2sccn2c1/C=C1/C(=O)Nc2cc(Cl)ccc21
GI50 [1]: 0.62 µM
TGI [1]: 49 µM
CC50 [1]: 85.1 µM
GI50 [2]: 0.39 µM
TGI [2]: 69.2 µM
GI50 [3]: 0.65 µM
LC50 (concentration killing 50% of starting cells) [3]: 89.1 µM
TGI [3]: 21.4 µM
GI50 [4]: 0.54 µM
TGI [4]: 58.9 µM
GI50 [5]: 0.33 µM
LC50 (concentration giving 50% net cell kill) [5]: 79.4 µM
TGI [5]: 22.4 µM
GI50 [6]: 0.35 µM
LC50 [6]: 75.9 µM
TGI [6]: 16.2 µM
IC50 [7]: 13 µM
GI50 [8]: 1.29 µM
TGI [8]: 79.4 µM
inhibition [9]: 53%
GI50 [10]: 0.21 µM
TGI [10]: 34.7 µM
CC50 [10]: 93.3 µM
GI50 [11]: 0.14 µM
TGI [11]: 5.37 µM
